Test system: MS2 coat protein
Assay: apparent Kd, MS2 coat protein; higher = weaker binding; RNA-MaP array; FMN 200 µM where present
Summary of the method: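 The apparent Kd is the median of filtered binding-curve fits, one per cluster, to green signal normalised to red-channel RNA signal and control-cluster median Fmax. The clusters were on Illumina sequencing chips, and stalled E. coli RNA polymerase had transcribed the designs on them. Titration used SNAP-549-labelled MS2 coat protein from 0.7 or 1.5 nM, doubling to 3 µM, without and then with constant ligand, in 100 mM Tris-HCl pH 7.5, 80 mM KCl, 4 mM MgCl2, BSA, DTT, yeast tRNA and Tween-20.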

[1] = designed as: OFF switch for flavin mononucleotide, no ligand
[2] = ligand present: flavin mononucleotide, designed as: OFF switch for flavin mononucleotide
[3] = designed as: ON switch for flavin mononucleotide, no ligand
[4] = ligand present: flavin mononucleotide, designed as: ON switch for flavin mononucleotide

## UUACUACAUGUAGGAUAUGCGUGGCGAAGCUAUGCAGAAGGACAUGAGGAUCACCCAUGUUUUAGCGUCUGCGUACAGAUGCGU
[1]
  apparent Kd: 19 nM
[2]
  apparent Kd: 28.4 nM

## UUACUAUAACAGAAGGGUAGAUAGUAUAUAGAUGCAGGAUAUGUUACAUGAGGAUCACCCAUGUUUCACCCACAUGAGGAUCAC
[1]
  apparent Kd: 32 nM
[2]
  apparent Kd: 70.3 nM

## UUACUCAUGUAAGGAUAUGCAGCCGCUUCGGCUGCAGAAGGUACUAUAAUACAUGAGGAUCACCCAUGUCUUUUUAAUUUAGAC
[3]
  apparent Kd: 82.7 nM
[4]
  apparent Kd: 36.5 nM

## UUACUCAUGUAAGGAUAUGCAGCCGUUUCGGCUGCAGAAGGUACUAUAAUACAUGAGGAUCACCCAUGUCUAUAAACUAAAGAC
[3]
  apparent Kd: 84.2 nM
[4]
  apparent Kd: 45.8 nM

## UUACUUCAUGAGAAGGACAUGAGGAUCACCCAUGUAGGAUAUCGUGGGAGACUGGUAUUGAAUCUUCGGAUUCAAUACCUGUCU
[3]
  apparent Kd: 59.7 nM
[4]
  apparent Kd: 9.3 nM

## UUAGAGGAUUAAGGAUAUGCAGAGAGAUCAUGCGCGUCGCGCACAUGAGGAUCACCCAUGUAAGAGCAGAAGGUAACUAUGAUC
[1]
  apparent Kd: 19.9 nM
[2]
  apparent Kd: 18.4 nM

## UUAGUCAUGUAAGGAUAUCCGAUGCGAAGCGUUGGAGAAGGUACAUGAGGAUCACCCAUGUUCUGCGUCUGAGUACAGAUGCUA
[1]
  apparent Kd: 494 nM
[2]
  apparent Kd: 174 nM

## UUAUAAAAUAAAGGAUAUUCAUACCGGAAACGGACAUGAGGAUCACCCAUGUGGCGAAAGCCUUGGGAGAAGGUUAAAAUAUAU
[3]
  apparent Kd: 441 nM
[4]
  apparent Kd: 317 nM

## UUAUAAAGAGUGAGGAUAUGCUGGUCCUUGGAUCAGCAGAAGGCACAUGAGGAUCACCCAUGUAAAAUAAUAUU
[1]
  apparent Kd: 28.4 nM
[2]
  apparent Kd: 41.2 nM

## UUAUAAAGUGUGAGGAUAUGCUGGUCCUUGGAUCAGCAGAAGGCACAUGAGGAUCACCCAUGUAAUAUAUUUUU
[1]
  apparent Kd: 89.8 nM
[2]
  apparent Kd: 309 nM

## UUAUACGUUGAGGAUAUGCGACUGUUUUAAGUUGUAGAAGGCGAUACAUGAGGAUCACCCAUGUUUAUGGGCAU
[1]
  apparent Kd: 240 nM
[2]
  apparent Kd: 327 nM

## UUAUAUAGUGUGAGGAUAUGCUGGUCCUUGGAUCAGCAGAAGGCACAUGAGGAUCACCCAUGUAGUUAAAUUUA
[1]
  apparent Kd: 34.4 nM
[2]
  apparent Kd: 134 nM

## UUAUAUAUAUAAGGAUAUGUAUAUCCAACAUGAGGAUCACCCAUGUUGAGGAUCACCCAUGUAAAGCAGAAGGUAUAUAUAAAU
[3]
  apparent Kd: 42.8 nM
[4]
  apparent Kd: 26.4 nM

## UUAUUAUAUGUAGGAUAUGCAUAUUAUCAUUGUGCAGAAGGACAUGAGGAUCACCCAUGUAUAUUAUUAUUAUAUAUUAUAUAU
[1]
  apparent Kd: 17.5 nM
[2]
  apparent Kd: 18.5 nM

## UUAUUAUAUGUAGGAUAUGCAUAUUAUUAUUAUGCAGAAGGACAUGAGGAUCACCCAUGUAUGUUGUUAUUAUAUAUUAUAUAU
[1]
  apparent Kd: 25.2 nM
[2]
  apparent Kd: 34.5 nM

## UUAUUAUAUGUAGGAUAUGCAUAUUGUUAUUAUGCAGAAGGACAUGAGGAUCACCCAUGUAUAUUAUUAUUAUAUAUUAUAUAU
[1]
  apparent Kd: 29.4 nM
[2]
  apparent Kd: 48.8 nM

## UUAUUCAGAGGAUAUGCGCAUAGAUAAGACUUUUUUUCUUAACAUGAGGAUCACCCAUGUAGAAGGCUGUAAUU
[1]
  apparent Kd: 18.4 nM
[2]
  apparent Kd: 18.7 nM

## UUAUUGUGAGGAUAUCCAAUAUAUGACAUGAGGAUCACCCAUGUUUCCACUCGUACCUCCGGAGAAGGCACAUUUU
[1]
  apparent Kd: 30.8 nM
[2]
  apparent Kd: 21.7 nM

## UUAUUUAUACAAGGAUAUCAAUUAUAUACAAUUCCUACAUGAGGAUCACCCAUGUUUUAUUUUUUUGAGAAGGUGUAUUGUCUG
[3]
  apparent Kd: 30.1 nM
[4]
  apparent Kd: 32.8 nM

## UUCAAAUUCGUAGGAUAUGUAUAUAUUUUCUACAUGAGGAUCACCCAUGUUACCAUUUUUUAUUGACAGAAGGACGUAAUCUAA
[3]
  apparent Kd: 34.6 nM
[4]
  apparent Kd: 13.8 nM

## UUCAACGAUGAAGGAUAUCUAUGUCCAACAUGAGGAUCACCCAUGUUGAGGAUUACCUAUGUGUAGGAGAAGGUCAAUUUGACU
[3]
  apparent Kd: 7.01 nM
[4]
  apparent Kd: 6.51 nM

## UUCAGCUUGACAGGAUAUACAUCACUGCGAAAGCAGUGUAUCUUAAUAACAUGAGGAUCACCCAUGUAGAAGGGUCGAGCUGAA
[1]
  apparent Kd: 18.4 nM
[2]
  apparent Kd: 32.7 nM

## UUCAUGUAAGGAUAUGCGGGCGGGCGCGUUUGUGUUUGUUUGUAGAAGGUACAUGAGGAUCACCCAUGUACUGG
[1]
  apparent Kd: 22 nM
[2]
  apparent Kd: 68.2 nM

## UUCAUGUGAGGAUAUAGUACUCUUUCUAUUAUUAUUGAGUAUUAGAAGGCACAUGAGGAUCACCCAUGUAGUAC
[1]
  apparent Kd: 30.7 nM
[2]
  apparent Kd: 16.4 nM

## UUCAUUAACAUGAGGAUCACCCAUGUUGGCCAGUCUCACACCAGAAGGCACGUUGAGCACAACAGUGAGGAUAUGGGUGACAUA
[3]
  apparent Kd: 286 nM
[4]
  apparent Kd: 52.9 nM

## UUCCUGGUGUAGAAGGAGGCCGAGCUCAAGCGGACGUCCUGAAUUGCGGGCCUAGGAUAUACAUGAGGAUCACCCAUGUACGGA
[1]
  apparent Kd: 39.8 nM
[2]
  apparent Kd: 111 nM

## UUCGGCAGUGCAGGAUAUCUAGAGAAACACCUAAGAGAAGGGCAAACAUGAGGAUCACCCAUGUUUGGCGUGAGGUGAAGUUAG
[1]
  apparent Kd: 5.99 nM
[2]
  apparent Kd: 6.02 nM

## UUGACAUUCAAGAAGGGUCACUCUACAUGAGGAUCACCCAUGUCUAUGGACAGGAUAUUGAUCGUCACCUGGUUAGCUUUCGGU
[3]
  apparent Kd: 770 nM
[4]
  apparent Kd: 19 nM

## UUGAGGUCAGGAUAUGCAUGGCGGGACUUGCGUCGUGGCGUGCAGAAGGGACAUGAGGAUCACCCAUGUGGAGG
[1]
  apparent Kd: 176 nM
[2]
  apparent Kd: 233 nM

## UUGAUAAAUUAGAAGGCGUGAUAAAAUACAAUAAACAUGAGGAUCACCCAUGUGUACCCAUGUUAUGAGGAUAUAGACAUUUAU
[3]
  apparent Kd: 365 nM
[4]
  apparent Kd: 245 nM

## UUGAUUAUACAAGGAUAUCUAUUGUAAUUGAGACUUACAUGAGGAUCACCCAUGUUAAUAUUUUUAGAGAAGGUGUAUUUUCAG
[3]
  apparent Kd: 32.3 nM
[4]
  apparent Kd: 22.9 nM

## UUGCGGUAGGAGAAGGACAGAGGCUUAAUUACAUACAUGAGGAUCACCCAUGUAGGAUAUCCUACCUAACGCGGACUCCUCCAG
[1]
  apparent Kd: 7.65 nM
[2]
  apparent Kd: 7.83 nM

## UUGGAAAACAUGAGGAUCACCCAUGUGAAGCCGGCUAGUACACAGGAUAUCCAGAACGCCGAGUUGGAGAAGGGUGAUCAGUCG
[3]
  apparent Kd: 38 nM
[4]
  apparent Kd: 80.4 nM

## UUGGACGUCGUAGGAUAUGUAGGAUAUUCCUACAUGAGGAUCACCCAUGUUGACAAGGAAGAAGGACAGAAGGACGAUGUCCAU
[3]
  apparent Kd: 5.37 nM
[4]
  apparent Kd: 3.37 nM

## UUGGACGUCGUAGGAUAUGUAGGAUAUUCCUACAUGAGGAUCACCCAUGUUGACAUGGAAGAAGGACAGAAGGCCGAUGUCCAU
[3]
  apparent Kd: 409 nM
[4]
  apparent Kd: 4.87 nM

## UUGGACGUCGUAGGAUAUGUAGGAUAUUCCUACAUGAGGAUCACCCAUGUUGACAUGGAAGAAGGACAGAUGGACGAUGUCCAU
[3]
  apparent Kd: 298 nM
[4]
  apparent Kd: 6.98 nM

## UUGGACGUCGUAGGAUAUGUAGGAUAUUCCUACAUGAGGAUCACCCAUGUUGACAUGGACGAAGGACAGAAGGACGAUGUCCAU
[3]
  apparent Kd: 479 nM
[4]
  apparent Kd: 134 nM

## UUGGACGUCGUCGGAUAUGUAGGAUAUUCCUACAUGAGGAUCACCCAUGUUGACAUGGAAGAAGGACAGAAGGACGAUGUCCAU
[3]
  apparent Kd: 83 nM
[4]
  apparent Kd: 4.6 nM

## UUGGACGUUGUAGGAUAUGUAGGAUAUUCCUACAUGAGGAUCACCCAUGUUGACAUGGAAGAAGGACAGAAGGACGAUGUCCAU
[3]
  apparent Kd: 277 nM
[4]
  apparent Kd: 5.32 nM

## UUGGCGCGAUCCUGGGUCUCACAUGAGGAUCACCCAUGUAGAGAGGAUAUGCAUAGGGCCCAUUGGCAGAAGGCUCUACAUGAG
[1]
  apparent Kd: 101 nM
[2]
  apparent Kd: 47.3 nM

## UUGGGUUUGCGAGGAUAUCGUUUGUGAUUUGAUCGAGAAGGCGCUAUUUAAAUUAUUUUAACAUUACAUGAGGAUCACCCAUGU
[3]
  apparent Kd: 19.1 nM
[4]
  apparent Kd: 17.2 nM

## UUGGUUGUCGUAGGAUAUGUAGGAUAUUCCUACAUGAGGAUCACCCAUGUUCGCAUGGAAGAAGGACAGAAGGACGAUGACCAA
[3]
  apparent Kd: 1080 nM
[4]
  apparent Kd: 10.4 nM

## UUGUAGUACGUAGGAUAUCAUUGAGGAUCACCCUGAGAAGGACGUGAGGACAUGAGGAUCACCCAUGUGGAUCACCCAUGUCAU
[1]
  apparent Kd: 329 nM
[2]
  apparent Kd: 231 nM

## UUGUUCUGAGGAUAUACAUGAGGAUCACCCAUGUGUUUCUGCUAGGAGACUAGCGAAUGUAGAAGGCUGUUCUC
[1]
  apparent Kd: 19.4 nM
[2]
  apparent Kd: 19.9 nM

## UUGUUCUGAGGAUAUACAUGAGGAUCACCCAUGUGUUUCUGCUUGGUGUCUUGCGUAUGUAGAAGGCUGUUCUC
[1]
  apparent Kd: 36.5 nM
[2]
  apparent Kd: 36.3 nM

## UUGUUGUAUGUAGGAUAUGCAUAUUAUUAUUAUGCAGAAGGACAUGAGGAUCACCCAUGUAUAUUAUUAUUAUAUGUUAUAUAU
[1]
  apparent Kd: 26 nM
[2]
  apparent Kd: 34.2 nM

## UUGUUGUAUGUAGGAUAUGCAUAUUAUUAUUAUGCAGAAGGACAUGAGGAUCACCCAUGUAUGUUAUUAUUAUAUGUUAUAUGU
[1]
  apparent Kd: 33.6 nM
[2]
  apparent Kd: 42.6 nM

## UUGUUGUAUGUAGGAUAUGCAUAUUAUUAUUGUGCAGAAGGACAUGAGGAUCACCCAUGUAUAUUAUUAUUAUAUGUUAUAUAU
[1]
  apparent Kd: 30.6 nM
[2]
  apparent Kd: 37.4 nM

## UUGUUGUAUGUAGGAUAUGCAUAUUGUUAUUAUGCAGAAGGACAUGAGGAUCACCCAUGUAUAUUAUUAUUAUAUGUUAUAUAU
[1]
  apparent Kd: 23.5 nM
[2]
  apparent Kd: 27.8 nM

## UUGUUGUAUGUAGGAUAUGCAUAUUGUUAUUAUGCAGAAGGACAUGAGGAUCACCCAUGUAUGUUAUUAUUAUGUGUUAUGUGU
[1]
  apparent Kd: 39.3 nM
[2]
  apparent Kd: 63.9 nM

## UUGUUGUGAGGAUAUCCAAUAUAUGACAUGAGGAUCACCCAUGUUUCCACUCGUACCUCCGGAGAAGGCACUUAGU
[1]
  apparent Kd: 29.2 nM
[2]
  apparent Kd: 27.9 nM

## UUGUUGUGUGGAGGAUAUGCACUAACUGUUAGCGCAGAAGGCCACAUGAGGAUCACCCAUGUCCGGGUUACUGCCUAAGGAGUG
[1]
  apparent Kd: 71.9 nM
[2]
  apparent Kd: 230 nM

## UUUACAUGAGGAUCACCCAUGUUAAAAUAAUUAAUUAUAAGUGAGGAUAUAUAAUUUAUAAAAUUGUAGAAGGCACUGGGUAUU
[3]
  apparent Kd: 17.4 nM
[4]
  apparent Kd: 21.1 nM

## UUUACGGGAGGAUAUACAUGAGGAUCACCCAUGUAACGGUGUGUAAUAUAUAUUGCGUGUAGAAGGUUUGUGGG
[1]
  apparent Kd: 79.3 nM
[2]
  apparent Kd: 78.6 nM

## UUUACGUGAGGAUAUGCGAAUAGUACGUAAGUCAUACAGACGCAGAAGGCACAUGAGGAUCACCCAUGUGAACC
[1]
  apparent Kd: 22.7 nM
[2]
  apparent Kd: 80.4 nM
